The list is not random: actives were taken first. Their share in the collection is about 3.7%.
hERG rescue = shields human hERG channel from block by proarrhythmic agents | Q12809 | CHO-hERG, FluxOR thallium flux, dofetilide IC70 present | activation (rescue from dofetilide block), less the hit threshold, % at 10 µM | hit rate 0.51% among 310,000;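 active = activation above the mean of controls blocked by dofetilide plus 5 SD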;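 note: thallium influx through hERG after potassium depolarization seen as dye fluorescence rise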
KCNK3 block = human KCNK3 channel inhibition, primary screen | O14649 | CHO-KCNK3 thallium flux, FluxOR fluorescence; stronger effect = lower value | B-score at 10 µM | hit rate 0.84% among 340,000 | AID 602410;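 active = B-score under library mean minus 4 SD, starting fluorescence ratio at most library mean plus 5 SD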;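 note: more negative B-score means stronger inhibition of thallium flux through KCNK3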
KCNQ1 inh = human KCNQ1 channel inhibition | hit rate 1.3% among 310,000 | AID 2642 | B-score at 10 µM | P51787 | CHO-K1 KCNQ1, FluxOR thallium flux fluorescence; stronger effect = higher value;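 active = compounds whose thallium flux B-score, printed positive for inhibition, exceeds three library SD while starting fluorescence stays within three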;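 note: channel opened by potassium depolarization with thallium stimulus after 20 min compound exposure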
KCNK9 block = human KCNK9 channel inhibition; Q9NPC2; HEK293 KCNK9, FluxOR thallium flux fluorescence; stronger effect = lower value; B-score at 10 µM; hit rate 1.2% among 310,000; AID 488922;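 active = ratio B-score over 3 SD below the library mean, with starting fluorescence within 5 SD of its mean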;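 note: negative B-score means less thallium flux so channel inhibition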
Target sequence (Q9NPC2 whole entry, looked up): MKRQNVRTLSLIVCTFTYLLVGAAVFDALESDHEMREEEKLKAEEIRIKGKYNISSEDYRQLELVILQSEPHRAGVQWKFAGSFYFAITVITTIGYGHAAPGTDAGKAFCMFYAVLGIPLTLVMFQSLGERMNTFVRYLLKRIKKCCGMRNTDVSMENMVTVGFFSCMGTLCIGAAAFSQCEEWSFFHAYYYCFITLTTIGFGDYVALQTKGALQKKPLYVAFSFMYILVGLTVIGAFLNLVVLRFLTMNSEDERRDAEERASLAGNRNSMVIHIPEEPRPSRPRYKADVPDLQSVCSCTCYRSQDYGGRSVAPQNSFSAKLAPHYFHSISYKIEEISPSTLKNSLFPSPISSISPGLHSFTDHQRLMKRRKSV
KCNQ1 pot = human KCNQ1 channel potentiation or activation. P51787. CHO-K1 KCNQ1, thallium flux FluxOR fluorescence; stronger effect = higher value. B-score at 10 µM. hit rate 0.35% among 310,000. AID 2648;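 active = fluorescence ratio B-score, a plate-corrected score, at least three library SD, with initial intensity B-score within 5 SD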
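Assay system: CHO-K1 cells stably expressing KCNQ1; Medium: assay buffer with matched DMSO; Also added: K+/Tl+ depolarizing stimulus; Dosing: single dose; Timing: dye 90 min, compound 20 min, room temperature; Measured by: kinetic FluxOR thallium fluorescence, 10-s 1-Hz baseline, 110-s post-stimulus read; Read-out: peak-minus-minimum fluorescence over initial fluorescence, negative-control normalized, B-scored.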
Kir21 inh = Kir2.1 (mouse) channel inhibition; P35561; HEK293-Kir2.1, FluxOR thallium flux fluorescence; stronger effect = lower value; B-score at 10 µM; hit rate 0.85% among 310,000; AID 1672;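 active = fluorescence ratio B-score at or below minus 3 SD of library scores, with starting-brightness B-score within 2 SD, cut at about -4.2 in these data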;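 note: channel flux triggered by added potassium and thallium sulfate stimulus; B-score of peak minus minimum fluorescence over baseline after thallium stimulus; more negative B-score means stronger Kir2.1 block with less thallium influx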
Target sequence (P35561 whole entry, looked up): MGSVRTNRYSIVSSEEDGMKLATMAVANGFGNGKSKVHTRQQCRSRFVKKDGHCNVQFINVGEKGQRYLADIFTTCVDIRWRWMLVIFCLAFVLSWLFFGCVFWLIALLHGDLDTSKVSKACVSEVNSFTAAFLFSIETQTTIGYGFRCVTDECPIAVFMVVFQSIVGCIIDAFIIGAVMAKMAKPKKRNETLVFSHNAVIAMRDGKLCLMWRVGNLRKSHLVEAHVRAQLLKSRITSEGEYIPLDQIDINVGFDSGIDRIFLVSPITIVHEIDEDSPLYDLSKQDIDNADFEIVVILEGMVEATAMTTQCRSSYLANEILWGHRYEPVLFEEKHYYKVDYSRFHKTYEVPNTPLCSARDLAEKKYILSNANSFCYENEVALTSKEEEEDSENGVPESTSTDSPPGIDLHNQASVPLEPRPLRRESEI
KCNQ1 block val = human KCNQ1 channel inhibition, validation assay; shares compounds with KCNQ1 inh; KCNQ1 cell line, FluxOR thallium flux fluorescence; inhibition, % at 10 µM; hit rate 93% among 1,600; AID 588353;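 active = primary screen active, with duplicate mean exceeding buffer control mean plus 3 SD of buffer wells, cut at about 28% in these data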;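 note: 0% = buffer control ratio and 100% = XE991 inhibitor control ratio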
CHO Tl flux = counter-screen for KCNQ1 inhibitors: effect in parental CHO cells | shares compounds with KCNQ1 inh | parental CHO-K1, FluxOR thallium flux fluorescence ratio; stronger effect = lower value; zero means no signal rise above baseline | fluorescence ratio (Tl flux) at 10 µM | hit rate 21% among 1,600 | AID 588366;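 active = mean of duplicate thallium-flux fluorescence ratios in parental host cells more than 5 SD below the buffer control mean, cut at about 0.38 in these data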;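 note: ratio is peak minus minimum fluorescence divided by baseline fluorescence; actives read low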
KCNQ1 APC inh = confirmation of human KCNQ1 potassium channel inhibitors by electrophysiology; shares compounds with KCNQ1 inh; KCNQ1-CHO cells, automated patch clamp current; hit rate 20% among 490; calls only at 10 µM; AID 624120;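 active = KCNQ1 current drop exceeding 3 SD of negative control wells, seen in both duplicate runs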;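 note: steady state current during a 2 s step from -80 to +40 mV; negative values mean current inhibition and positive values mean potentiation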
KCNQ2 spec = KCNQ1 inhibitor that also blocks rat KCNQ2 channel | inhibition, % at 10 µM | KCNQ2 cells, FluxOR thallium flux fluorescence | shares compounds with KCNQ1 inh | hit rate 71% among 1,600;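 active = mean percent inhibition of the KCNQ2 thallium signal more than 5 SD above the buffer-only control wells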;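 note: KCNQ2 expressed in CHO cells; 0% = buffer control wells and 100% = XE-991 inhibitor control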
KCNQ1-KCNE1 inh = human KCNQ1/KCNE1 inhibition in KCNQ1 specificity screen; shares compounds with KCNQ1 inh; KCNQ1/KCNE1 cells, FluxOR thallium flux fluorescence; inhibition, % at 10 µM; hit rate 77% among 1,600;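 active = mean percent inhibition of duplicate wells above the buffer-only control mean plus 3 SD of those controls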;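 note: 0% = buffer only wells and 100% = XE-991 inhibitor control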
KCNK9 inh conf = confirmation of human KCNK9 potassium channel inhibitors; HEK293 KCNK9 cells, FluxOR thallium flux fluorescence; shares compounds with KCNK9 block; hit rate 43% among 4,900; inhibition, % at 10 µM;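 active = thallium signal inhibited by more than 5 SD of the compound-free buffer control wells, on both duplicate plates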;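 note: 0% = assay buffer control wells without compound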
Kir2-1 spec = tests whether KCNK9 modulators also affect mouse Kir2.1. shares compounds with KCNK9 block. Kir2.1 cells, FluxOR thallium flux fluorescence. inhibition, % at 10 µM. hit rate 4% among 4,900. AID 492993;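 active = thallium signal drop more than 5 SD beyond the mean of the no-compound control wells, seen in both duplicate plates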;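 note: signal is fluorescence rise after thallium addition divided by baseline fluorescence; plate controls were assay buffer only for no effect and full block by chlorpromazine control for full effect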
KCNK9 uninduced = non-induced cell nonspecific activity of KCNK9 modulators; inhibition, % at 10 µM; shares compounds with KCNK9 block; hit rate 40% among 4,900; non-induced KCNK9-HEK293, FluxOR thallium flux;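 active = thallium signal drop beyond 5 SD of the untreated control mean, on both duplicate plates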;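 note: plate controls were buffer only IC0 wells for no effect and SID17386958 at its maximal inhibitory level for full effect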
Starred values were filed as active, the others as inactive; i = inactive; x = no result shown; + = active, no number.

SMILES | hERG rescue | KCNK3 block | KCNQ1 inh | KCNK9 block | KCNQ1 pot | Kir21 inh | KCNQ1 block val | CHO Tl flux | KCNQ2 spec | KCNQ1-KCNE1 inh | KCNK9 inh conf | Kir2-1 spec | KCNK9 uninduced | others
Cc1cccc(C(=O)NCC(=O)NNC(=O)c2ccccc2O)c1 | -13 | i | i | i | i | 0.6 | x | x | x | x | x | x | x
CC1CC(C)CN(C(=O)c2ccc(C(=O)c3ccccc3)cc2)C1 (stereo unspecified) | -13 | i | i | i | i | 1.6 | x | x | x | x | i | i | i
CC(C)CC(=O)Nc1cccc(-c2csc(-c3ccccc3)n2)c1 | -12 | i | 18* | -14* | i | -0.47 | 148* | 0.35* | i | + | 67%* | i | 32%*
O=C1CCc2cc(S(=O)(=O)NCc3ccccc3Cl)cc3c2N1CC3 | -4 | i | i | i | i | -1.4 | x | x | x | x | x | x | x
O=C(COc1ccccc1Cl)c1ccc2c(c1)CCCC2 | -7 | i | 6* | i | i | 1.5 | 94* | 0.43 | 92%* | 119%* | i | i | 37%* | KCNQ1 APC inh=i
O=C(CC1SC(=Nc2ccccc2)N(CCCO)C1=O)Nc1ccc(Cl)cc1 (stereo unspecified) | -26 | i | 9* | i | i | 0.48 | 72* | 0.51 | 78%* | 110%* | i | i | i
COc1ccc(Br)cc1CN(C)CC(=O)Nc1cccc(S(=O)(=O)N2CCCC2)c1 | x | i | x | x | x | x | x | x | x | x | x | x | x
COc1cccc(N2CCN(C3CCCC(C)C3)CC2)c1 (stereo unspecified) | -7 | i | i | i | i | 0.13 | x | x | x | x | x | x | x
COc1ccc(OCC(=O)NC2CCSc3ccccc32)cc1 (stereo unspecified) | x | i | x | x | x | x | x | x | x | x | x | x | x
O=C(Nc1ccc(OC(F)(F)F)cc1)Oc1ccccc1N1CCCCC1 | -19 | i | 9* | i | i | -0.99 | 82* | 0.48 | i | 40%* | x | x | x
CC(C)c1ccc(CN2CCN(S(=O)(=O)c3ccc(Cl)s3)CC2)cc1 | x | i | x | x | x | x | x | x | x | x | x | x | x
Cc1nc(N(C)Cc2ccccc2)c2nnn(Cc3ccccc3)c2n1 | -14 | i | i | i | i | 0.96 | x | x | x | x | i | i | i
COc1ccc(OC)c(NC(=O)CN(C)CC(=O)Nc2ccccc2Cl)c1 | 0 | i | i | i | i | 0.34 | x | x | x | x | x | x | x
CC(=O)C1CCC2C3CCC4CC(=O)CCC4(C)C3C=CC12C (stereo unspecified) | x | i | x | x | x | x | x | x | x | x | x | x | x
Cc1ccc(-n2cccn2)c(CN2CCCC(C(=O)c3ccc4c(c3)OCO4)C2)c1 (stereo unspecified) | -17 | i | 8* | i | i | -0.05 | 66* | 0.39 | 112%* | 80%* | i | i | i
CCOC(=O)c1cnc2ccc(OCC)cc2c1N(C)Cc1ccccc1 | -12 | i | 6* | i | i | -1.7 | 148* | 0.34* | 154%* | 198%* | i | i | 23%*
COc1ccc2c(CC(=O)NC(Cc3ccc(Cl)cc3)C(=O)O)cc(=O)oc2c1C (stereo unspecified) | -6 | i | i | i | i | -0.43 | x | x | x | x | x | x | x
CC1CCCC(C)N1C(=O)COC(=O)c1cc(Br)ccc1Cl (stereo unspecified) | -5 | i | i | i | i | 0 | x | x | x | x | i | i | i
CCC(Oc1ccccc1)C(=O)Nc1ccccc1N1CCCCC1 (stereo unspecified) | -10 | i | 6* | -15* | i | -0.15 | 121* | 0.45 | 99%* | 143%* | 50%* | i | 41%* | KCNQ1 APC inh=i
CCOC(=O)c1nnn(-c2nonc2-n2cccc2)c1CN1CCC(C)CC1 | -14 | -9.1* | 6* | -9.3* | i | -1.4 | 88* | 0.39 | 71%* | 128%* | i | i | 32%*
Cc1cc(C)nc(NC(=NCCc2c[nH]c3ccccc23)NC(=O)Nc2ccccc2)n1 | 0 | i | 7* | i | i | 0.03 | 134* | 0.38* | 87%* | 199%* | i | i | i
Clc1ccc(C(c2nnnn2CCc2ccccc2)N2CCSCC2)cc1 (stereo unspecified) | 1 | i | 7* | -14* | i | 0.69 | 116* | 0.42 | 106%* | 82%* | 56%* | i | 46%* | KCNQ1 APC inh=i
COc1cc2c(cc1OC)C(C)N(C(=S)NC(=O)c1ccccc1)CC2 (stereo unspecified) | -1 | i | i | i | i | 1.4 | x | x | x | x | x | x | x
O=C(COc1ccc2c(c1)CCC2)N1CCN(c2cccc(C(F)(F)F)c2)CC1 | -4 | i | i | i | i | 0.6 | x | x | x | x | i | i | i
COc1c(C)cc(C(=O)C2CCCN(C(=O)/C=C/c3ccccn3)C2)cc1C (stereo unspecified) | -16 | i | i | i | i | -0.45 | x | x | x | x | i | i | i
COc1ccc(-c2onc(C)c2-c2cnn(-c3ccccc3)c2)c(O)c1C | -10 | i | 6* | i | i | 0.22 | 44* | 0.4 | 115%* | 39%* | i | i | i
CCc1cccc(OCC(=O)Nc2ccc(C)c(S(=O)(=O)N3CCCCCC3)c2)c1 | -6 | i | 10* | i | i | -0.34 | 122* | 0.45 | 116%* | 106%* | i | i | 33%* | KCNQ1 APC inh=i
O=C(OCC(=O)N(C1CCCCC1)C1CCCCC1)c1ccccc1O | -7 | i | 7* | -9.4* | i | 0.96 | 116* | 0.4 | 124%* | 179%* | 37%* | i | 24%* | KCNQ1 APC inh=+
CC(C)Cn1c2c(c(O)c(C(=O)Nc3nccs3)c1=O)CCCC2 | -6 | i | 7* | -8.3* | i | -0.44 | 100* | 0.45 | 112%* | 166%* | 44%* | i | 27%* | KCNQ1 APC inh=i
CCN(Cc1ccccc1)S(=O)(=O)c1ccc(C(=O)N(CCCN(C)C)c2nc3ccc(F)cc3s2)cc1 | -26 | i | i | i | i | -0.53 | x | x | x | x | x | x | x

Screening results from PubChem BioAssay.
